Measured values from ChEMBL document CHEMBL2046375, “Antiprotozoal sesquiterpene pyridine alkaloids from Maytenus ilicifolia” (J Nat Prod, 2012).
Active and inactive are the calls of the source. The rule behind the calls is not given here.

Assays:
Leishmania amazonensis [1] = experiment: Antileishmanial activity against Leishmania amazonensis MPRO/BR/1972/M1841-LV-79 after 72 hrs by MTT assay; format: functional, organism-based; conditions: MPRO/BR/1972/M1841-LV-79, 72 h
Method in brief: (§1)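 Promastigotes from 4-day-old LIT cultures (10% heat-inactivated FCS), seeded at 8 × 10^6 parasites/mL. Compounds dissolved in DMSO, tested at 10 concentrations from 100 to 0.098 μg/mL. 72 h at 28 °C. MTT-PMS added, 75 min in dark at 28 °C, then 10% SDS for 30 min at room temperature. Absorbance read at 490 nm. Triplicate per concentration, IC50 from percentage cytotoxicity. Pentamidine isothionate was the reference drug.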

[2] = Cytotoxicity against Balb/c mouse peritoneal macrophages after 24 hrs by MTT assay; format: cell-based; conditions: Peritoneal macrophage cell
Method in brief: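 Thioglycolate-elicited peritoneal macrophages (3 mL of 3% given i.p., harvested 3 days later by PBS pH 7.2 lavage). Cells in RPMI 1640 with 5% FCS, antibiotics and mercaptoethanol, stock suspension at 5 × 10^6 cells/mL. Mixed 1:1 with test solution, 24 h at 37 °C, 7.5% CO2. MTT added for 3 h, formazan dissolved in 2-propanol, OD read at 590 nm versus RPMI-only control. Triplicate.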

[3] = Selectivity index, ratio of IC50 for Balb/c mouse peritoneal macrophages to IC50 for epimastigotes of Trypanosoma cruzi
Method in brief: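 Ratio of IC50 in Balb/c peritoneal macrophages (24 h MTT) to IC50 against T. cruzi Y-strain epimastigotes (72 h MTT, 28 °C).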

Leishmania chagasi [4] = experiment: Antileishmanial activity against Leishmania chagasi MHOM/BR/1974/PP75 after 72 hrs by MTT assay; format: functional, organism-based; conditions: MHOM/BR/1974/PP75, 72 h; method in brief: as §1
Trypanosoma cruzi [5] = experiment: Antitrypanosomal activity against epimastigotes of Trypanosoma cruzi after 72 hrs by MTT assay; format: functional, organism-based
Method in brief: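 Y-strain epimastigotes grown axenically at 28 °C in LIT with 10% FCS, harvested at 7 days (exponential phase). Test wells held 1 × 10^7 parasites/mL. Compounds from DMSO stock at 10 concentrations spanning 100–0.098 μg/mL. 72 h at 28 °C. MTT-PMS added, 75 min in dark, then 10% SDS for 30 min. Read at 595 nm, triplicate. Benznidazole served as reference.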

Leishmania amazonensis [6] = experiment: Antileishmanial activity against Leishmania amazonensis MPRO/BR/1972/M1841-LV-79 at 100 uM after 72 hrs by MTT assay; format: functional, organism-based
Trypanosoma cruzi [7] = experiment: Antitrypanosomal activity against epimastigotes of Trypanosoma cruzi at 100 uM after 72 hrs by MTT assay; format: functional, organism-based
Leishmania chagasi [8] = experiment: Antileishmanial activity against Leishmania chagasi MHOM/BR/1974/PP75 at 100 uM after 72 hrs by MTT assay; format: functional, organism-based

| Structure (SMILES) | IC50 (Leishmania amazonensis [1]) | IC50 [2] | Ratio IC50 [3] | IC50 (Leishmania chagasi [4]) | IC50 (Trypanosoma cruzi [5]) | Activity (Leishmania amazonensis [6]) | Activity (Trypanosoma cruzi [7]) | Activity (Leishmania chagasi [8]) |
| --- | --- | --- | --- | --- | --- | --- | --- | --- |
| CC(=O)OC[C@]12[C@H](OC(C)=O)[C@@H](OC(=O)c3ccccc3)[C@@H]3[C@@H](OC(C)=O)[C@@]14O[C@@]3(C)COC(=O)c1cccnc1[C@@H](C)[C@H](C)C(=O)O[C@@H]([C@H](OC(C)=O)[C@@H]2OC(C)=O)[C@]4(C)O | > 100 µM | 1850 µM | 44 | 1.4 µM | 41.9 µM | – | – | – |
| CC(=O)OC[C@]12[C@H](OC(C)=O)[C@@H](OC(=O)c3ccccc3)[C@@H]3[C@@H](OC(C)=O)[C@@]14O[C@@]3(C)COC(=O)c1cccnc1CCC(C)C(=O)O[C@@H]([C@H](OC(C)=O)[C@@H]2OC(C)=O)[C@]4(C)O (stereo partly specified) | – | – | – | – | – | inactive | inactive | inactive |
| CC(=O)OC[C@]12[C@H](OC(C)=O)[C@H](OC(C)=O)[C@@H]3[C@@H](OC(C)=O)[C@@]14O[C@@]3(C)COC(=O)c1cccnc1C(C)C(C)C(=O)O[C@@H]([C@H](OC(C)=O)[C@@H]2OC(=O)c1ccccc1)[C@]4(C)O (stereo partly specified) | – | – | – | – | – | inactive | inactive | inactive |
| N=C(N)c1ccc(OCCCCCOc2ccc(C(=N)N)cc2)cc1 [PENTAMIDINE] | 7 µM | – | – | 5.1 µM | – | – | – | – |
| CC(=O)OC[C@]12[C@H](OC(C)=O)[C@@H](OC(=O)c3ccccc3)[C@@H]3[C@@H](O)[C@@]14O[C@@]3(C)COC(=O)c1cccnc1[C@@H](C)[C@H](C)C(=O)O[C@@H]([C@H](OC(C)=O)[C@@H]2OC(C)=O)[C@]4(C)O [ILICIFOLIUNINE A] | > 100 µM | 1280 µM | 46.2 | > 100 µM | 27.7 µM | – | – | – |
| O=C(Cn1ccnc1[N+](=O)[O-])NCc1ccccc1 [BENZNIDAZOLE] | – | 1140 µM | 26.7 | – | 42.7 µM | – | – | – |
